# The list is not random: actives were taken first. Their share in the collection is about 4.9%.
# STAT1 activator – STAT1 signaling activators, primary screen, cell-based, HTS, luciferase reporter; AID 932, 2007; activation (% of control), % at 5.5 µM; actives 2.6% (n = 200,000); NIH 3T3 STAT1-luciferase reporter, IFN-gamma, luminescence; 100% = IFN-gamma alone, no compound;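 active means activation above the screen-wide mean activation plus 3 SD, cut at about 130% in these data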
# STAT3 activator – IL-6 driven STAT3 reporter potentiators, primary screen, U3A cells, luciferase, luminescence, MLSCN library. IL-6 STAT3-luciferase reporter; 100% = signal with IL-6 EC80 alone. activation (% of control), % at 5.6 µM. actives 0.91% (n = 190,000);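 active means activation above the screen-wide mean of compound activation plus 3 SD, cut at about 130% in these data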
#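 Material: human U3A cells carrying STAT3-luciferase construct. Measured by: reporter luminescence signal. Timing: compound 1 h, then IL-6 6 h at 37 °C.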
# APP 5'UTR act – activators of APP 5'UTR luciferase reporter, primary screen, SH-SY5Y cells; SH-SY5Y APP 5'UTR luciferase reporter, luminescence; zero percent = DMSO vehicle wells; activation, % at 2 µM; actives 1% (n = 190,000); AID 1276, 2008;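 active means activation above a set limit, based on mean plus 3 SD of controls, cut at about 140% in these data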
# STAT3 blocker – IL-6 driven STAT3 reporter inhibitors, primary screen, U3A cells, luciferase, luminescence, MLSCN library; IL-6 STAT3-luciferase reporter; host cell line lacks STAT1; actives 0.89% (n = 190,000); inhibition, % at 5.5 µM;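 active means inhibition above the mean inhibition across all screened compounds plus 3 SD, cut at about 44% in these data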
# NF-kB neuron act – activators of NF-kB expression in neurons, primary screen, cell-based, HTS; AID 1239, 2008; human neuronal cells, NF-kB reporter expression; active compounds read high; actives 1.6% (n = 190,000); fold change at 12.5 µM; in the data active means fold change above about 3.3
# STAT1 blocker – STAT1 signaling inhibitors, primary screen, cell-based, HTS, luciferase reporter; NIH 3T3 STAT1-luciferase reporter, IFN-gamma, luminescence; inhibition, % at 5.5 µM; actives 0.35% (n = 200,000); AID 920, 2007;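 active means inhibition above a set limit, the mean inhibition across all tested compounds plus 3 SD, cut at about 34% in these data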
# A number is an active result; . = inactive; / = no result shown.
SMILES,STAT1 activator,STAT3 activator,APP 5'UTR act,STAT3 blocker,NF-kB neuron act,STAT1 blocker
COc1ccc(-c2nc3ccccc3c(=O)n2CCOc2cccc(C)c2C)cc1,.,.,.,.,.,.
Cc1cnc(NC(=O)c2cc3c(s2)CCCC3)s1,.,.,173,74,4.1,42
CCCCN1C(=O)C(=O)N(c2ccccc2)C1=S,135.3,.,.,.,3.37,.
NC(=O)c1ccsc1NC(=O)c1ccc2c(c1)CCCC2,139,.,180,.,8.2,.
Cc1ccc(C(=O)Nc2ccc3cn[nH]c3c2)cc1S(=O)(=O)N1CCOCC1,129.5,141.9,.,.,/,.
Cc1cc(C)c(C#N)c(SCc2nnc(-c3ccccc3[N+](=O)[O-])o2)n1,140,.,213,.,.,.
O=C(c1ccc(-c2ccc(Cl)cc2Cl)o1)N1CCOCC1,137.8,.,.,.,.,.
S=C(NCCSCc1ccc(Cl)cc1Cl)Nc1ccccc1,.,.,.,.,.,.
COC(=O)c1ccc(COn2nnc3ccccc32)cc1,.,.,200,.,5.4,.
O=c1c2ccccc2ncn1CCCOc1ccccc1[N+](=O)[O-],129,.,.,.,.,.
O=C(Oc1ccc(-c2cnc3ccccc3n2)cc1)c1cccc([N+](=O)[O-])c1,.,.,.,.,.,.
CCc1ccc2oc(-c3cc(N)ccc3Cl)nc2c1,131.3,.,160.0,.,.,.
COc1ccc(/C=C2\CCc3ccccc3C2=O)cc1OC,.,.,.,.,3.61,.
O=C(CCCCCn1c(=S)[nH]c2ccc(N3CCOCC3)cc2c1=O)NCc1cccc(Cl)c1,.,.,.,.,.,.
COc1cc(NC(=O)c2cccs2)c(C(=O)OCC(=O)c2cc(C)n(-c3ccccc3)c2C)cc1OC,.,.,.,70,.,36
C/C(=N\NC(=O)c1ccccc1)c1cccc(Br)c1,.,.,.,.,.,.
COc1cc(/C=C(\C#N)c2nc3ccccc3[nH]2)ccc1OC(=O)c1ccco1,.,.,.,.,.,.
Cc1ccccc1Nc1nc(N)nc(CSc2nc3ccccc3c(=O)n2C)n1,.,.,.,.,.,.
COCCn1cnnc1SCC(=O)Nc1sccc1C(N)=O,.,.,.,.,.,.
CCN(CC)C(=O)CCc1nnc(Cc2cccc(C(F)(F)F)c2)o1,146,.,.,.,3.3,.
O=C(/C=C/c1cccs1)c1ccc(N2CCOCC2)cc1,.,.,235.8,.,.,.
COc1ccc2c(c1)c1nnc(SCC(=O)N3C(C)CCCC3C)nc1n2C (stereo not given),.,.,.,.,.,.
Clc1ccccc1-c1nc(-c2ccccc2)n[nH]1,132,.,.,.,4,.
COc1cccc2sc(Nc3nc(-c4ccccn4)cs3)nc12,136.3,.,.,.,.,.
CCOc1ccccc1C(=O)NC(C(=O)Nc1cccc(S(N)(=O)=O)c1)C(C)C (stereo not given),.,.,.,.,.,.
SMILES,STAT1 activator,STAT3 activator,APP 5'UTR act,STAT3 blocker,NF-kB neuron act,STAT1 blocker
O=C(/C=C\c1ccc(-c2cccc([N+](=O)[O-])c2)o1)N1CCOCC1,129,.,.,.,.,.
CN(C(=O)COc1ccc(Cl)cc1)c1nnc(C23CC4CC(CC(C4)C2)C3)s1,.,/,.,/,.,.
COc1ccc(C(=O)Nn2c(SCC(=O)c3ccccc3)nc3ccccc3c2=O)cc1,.,.,155.0,.,.,.
CCN1CCN(C(=O)CCc2nnc(CCCCc3ccccc3)o2)[C@@H](C)C1=O,.,.,.,.,.,.
C/C(=N\OCC(=O)NC12CC3CC(CC(C3)C1)C2)c1cc2ccccc2o1,.,.,.,.,.,.
O=C(CSc1nnc(Cc2ccccc2)o1)c1cc(F)ccc1F,.,.,.,.,.,.
COCCn1c(C)cc(C2=NNC(=Nc3ccccc3)SC2)c1C,142.7,.,155.3,.,.,.
C=CCNc1nc(-c2ccc(OC)cc2OC)cs1,150.5,.,.,.,3.38,.
CCc1ccc(-c2cc(C(=O)N/N=C/c3c[nH]c4ccccc34)[nH]n2)cc1,.,.,208.4,.,.,.
CCOc1ccc(CCNC(=O)C2=C(C)C(=O)OC23CCCCC3)cc1OCC,.,.,.,.,.,.
CCOC(=O)C1CCN(C(=O)CSc2nccc(C)n2)CC1,.,.,.,.,.,.
CCCCC(CC)CNC(=O)C(Cc1ccccc1)NS(=O)(=O)c1ccc2c(c1)CCC(=O)N2 (stereo not given),.,.,.,.,.,.
O=C(NC1CCCCC1)c1ccc(CNc2nc(=S)[nH]c3ccccc23)cc1,.,.,.,.,.,.
O=C(CCS(=O)(=O)c1ccccc1)Nc1cccc(-c2nc3ccccc3s2)c1,.,.,.,.,3.7,.
C/C(N)=C(/C#N)C(=O)CSc1nnc(Nc2ccccc2)s1,148,.,.,.,.,.
O=C(Cc1cccs1)Nc1nc2ccccc2s1,.,.,.,.,4.23,.
Cc1nnc2sc(SCC(=O)Nc3ccc(Cl)cc3)nn2c1=O,.,.,.,.,.,.
Cc1cc(N2C(=O)NC(=O)CC2C)c(C)cc1C(C)C (stereo not given),.,.,.,.,.,.
CCOC(=O)c1sc(NC(=O)c2ccc(CC)s2)nc1C,.,.,.,.,.,.
Cc1ccccc1/C=N\NC(=O)c1ccccc1-n1cccc1,.,.,.,.,.,.
COc1cc(/C=C(\C#N)C(=O)Nc2ccccc2C(=O)O)cc(Cl)c1OC,.,.,.,.,.,.
Cc1nc2cc3nc(C)sc3cc2s1,.,.,.,.,.,.
O=C(Cc1ccc([N+](=O)[O-])cc1)Nc1ccc(Cl)cc1,.,.,.,.,.,.
CCC(=O)c1ccc(/C=C/c2nc3ccccc3n2C)o1,.,.,.,.,4.8,.
COC(=O)c1ccc2nc(NC(=O)C(C)(C)C)sc2c1,.,.,.,100,.,74
SMILES,STAT1 activator,STAT3 activator,APP 5'UTR act,STAT3 blocker,NF-kB neuron act,STAT1 blocker
NC(=S)n1[nH]c(-c2ccccc2)c(N=Nc2ccccc2C(=O)N2CCOCC2)c1=O,.,.,.,.,.,.
COc1ccccc1-c1nc2ccccc2nc1-c1ccccc1OC,.,.,/,.,.,.
COc1cccc2cc(-c3ccccc3)c(=O)oc12,142,.,152,.,4.7,.
CCCOc1ccc(OCCSc2ncccn2)cc1,135,.,.,.,4.2,.
CCn1c(O)c(/C=C2\C=Nc3ccccc32)sc1=Nc1ccccc1,.,.,.,.,.,.
COc1ccc(N/N=C(/C#N)S(=O)(=O)C(C)(C)C)cc1,.,.,.,.,.,.
COc1cccc(-c2nc(N3CCN(c4ccccc4)CC3)c3ccccc3n2)c1O,.,.,.,.,.,.
COc1ccccc1CNC(=O)C(NC(=O)c1ccccc1C)C(C)C (stereo not given),.,.,.,.,.,.
CCn1cc(C(=O)N2CCc3ccccc32)c(=O)c2cc(S(=O)(=O)N3CCCC3)ccc21,.,133.0,.,.,.,.
COc1cccc(NC(=O)CSc2nnc(-c3ccc(C)cc3)o2)c1,.,.,217.3,.,.,.
